# The array DNA melting data of Ke et al. (doi:10.1101/2024.01.08.574731)
# Columns and labels:
# [1] = folding enthalpy; higher = less favourable; fluorescence melt of hairpins on a sequencing array, two-state fit; conditions: sodium 0.088 M
# Method in brief: (§1)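 Cy3 signals were normalised both to pre-quench Cy3 and to control constructs. They came from library hairpins carrying annealed Cy3 and quencher oligos on a sequenced MiSeq flow cell, imaged in 50 mM Na-HEPES pH 8.0, 25 mM NaCl, in 2.5 °C steps up to 60 °C. Bootstrapped two-state fits gave melting temperature and folding enthalpy, and four replicates were combined by inverse variance. Fitted temperatures were then raised by 9.35 °C to match UV melts.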
# [2] = melting temperature; fluorescence melt of hairpins on a sequencing array, two-state fit, raised by 9.35 °C to match UV melts; conditions: sodium 0.088 M
# Method in brief: as §1
Sequence,folding enthalpy [1],Tm [2]
GAACAGGGAAACTTGTTC (((((.(....).))))),-27.2 kcal/mol,37.1 °C
GAACCACGAAAGTGTTTC (((.(((....))).))),-27.6 kcal/mol,37.2 °C
GAACCAGGAAACTGATTC (((.(((....))).))),-20.5 kcal/mol,32.3 °C
GAACCAGGAAACTGGTCC (.(((((....))))).),-12.6 kcal/mol,39.5 °C
GAACCCCGAAAGGGTTTC (((.(((....))).))),-16.2 kcal/mol,47.8 °C
GAACCCGAAAGGGAATTC ((((((....)))..))),-12.1 kcal/mol,31.4 °C
GAACCCGAAAGGGCCTTC ((((((....)))..))),-14.2 kcal/mol,34.6 °C
GAACCCGAAAGGGGGTTC ((((((....)))..))),-25.3 kcal/mol,56 °C
GAACCCGAAAGGGGTTC ((((((....))).))),-26 kcal/mol,61.1 °C
GAACCCGAAAGGGTATTC ((((((....)))..))),-9.47 kcal/mol,33.2 °C
GAACCCGGAAACGGGTCC (.(((((....))))).),-11.2 kcal/mol,45.4 °C
GAACCGGGAAACCGATTC (((.(((....))).))),-26.4 kcal/mol,39.2 °C
GAACCGGGAAACCGGCTC ((.((((....)))).)),-15.7 kcal/mol,46 °C
GAACCGGGAAACCGGTCC (.(((((....))))).),-11.6 kcal/mol,41.2 °C
GAACCTGGAAACGGGTTC (((((.(....).))))),-39.3 kcal/mol,50.7 °C
GAACGAGAAATCGTTC ((((((....)))))),-31.3 kcal/mol,54.5 °C
GAACGAGCGAAAGCTTTC (((..(((....)))))),-8.11 kcal/mol,23.9 °C
GAACGAGGAAACCCGTTC (((((.(....).))))),-33.5 kcal/mol,45.9 °C
GAACGAGGAAACTTGTTC ((((.((....)).)))),-28.7 kcal/mol,43.2 °C

Sequence,folding enthalpy [1],Tm [2]
GAACGCACGAAAGTGTTC (((..(((....)))))),-12.8 kcal/mol,34.1 °C
GAACGCGAAAGCGAGTTC ((((((....)))..))),-14.8 kcal/mol,43.1 °C
GAACGCGAAAGCGATTC ((((((....))).))),-14.1 kcal/mol,45.7 °C
GAACGCGAAAGCGATTTC ((((((....)))..))),-9.14 kcal/mol,32.3 °C
GAACGCGAAAGCGTGTTC ((((((....)))..))),-10.5 kcal/mol,46.6 °C
GAACGCGCGAAAGCGTTC (((..(((....)))))),-24.7 kcal/mol,57.8 °C
GAACGCGGAAACACGTCC (.(((.(....).))).),-20.1 kcal/mol,28.2 °C
GAACGCGGAAACGCACTC ((..(((....)))..)),-8.19 kcal/mol,30.1 °C
GAACGCGGAAACGCATTC (((.(((....))).))),-19.9 kcal/mol,40.1 °C
GAACGCGGAAACGCGTCC (.(((((....))))).),-9.64 kcal/mol,47.8 °C
GAACGGAAACGTTC (((((....))))),-31.7 kcal/mol,55.2 °C
GAACGGACGAAAGTCTTC (((..(((....)))))),-7.13 kcal/mol,20.7 °C
GAACGGGGAAACCCGCTC ((.((((....)))).)),-16.3 kcal/mol,45.3 °C
GAACGTGGAAACATGTTC ((((.((....)).)))),-36.2 kcal/mol,47.2 °C
GAACGTGGAAACGCGTTC (((((.(....).))))),-36.4 kcal/mol,53.8 °C
GAACTAGAAATAGTTC ((((((....)))))),-29.3 kcal/mol,42 °C
GAACTAGGAAACTAGTCC (.(((((....))))).),-20.4 kcal/mol,29.7 °C
GAACTCCCGAAAGGGTTC (((..(((....)))))),-12.6 kcal/mol,31.7 °C
GAACTGGCGAAAGCCTTC (((..(((....)))))),-6.15 kcal/mol,19.7 °C
